In ChEMBL document CHEMBL1157900, “Bivalent 5,8,9,13b-tetrahydro-6H-isoquino[1,2-a]isoquinolines and -isoquinolinium salts: novel heterocyclic templates for butyrylcholinesterase inhibitors” (Bioorg Med Chem Lett, 2010):
Active and inactive are the calls of the source. No cut-off for these calls is given here.

What was measured:
Acetylcholinesterase = Acetylcholinesterase (Electrophorus electricus, UniProt O42275); assay: Inhibition of Electric eel AChE after 2 mins by colorimetric Ellman assay
Acetylcholinesterase, sequence (O42275 whole entry): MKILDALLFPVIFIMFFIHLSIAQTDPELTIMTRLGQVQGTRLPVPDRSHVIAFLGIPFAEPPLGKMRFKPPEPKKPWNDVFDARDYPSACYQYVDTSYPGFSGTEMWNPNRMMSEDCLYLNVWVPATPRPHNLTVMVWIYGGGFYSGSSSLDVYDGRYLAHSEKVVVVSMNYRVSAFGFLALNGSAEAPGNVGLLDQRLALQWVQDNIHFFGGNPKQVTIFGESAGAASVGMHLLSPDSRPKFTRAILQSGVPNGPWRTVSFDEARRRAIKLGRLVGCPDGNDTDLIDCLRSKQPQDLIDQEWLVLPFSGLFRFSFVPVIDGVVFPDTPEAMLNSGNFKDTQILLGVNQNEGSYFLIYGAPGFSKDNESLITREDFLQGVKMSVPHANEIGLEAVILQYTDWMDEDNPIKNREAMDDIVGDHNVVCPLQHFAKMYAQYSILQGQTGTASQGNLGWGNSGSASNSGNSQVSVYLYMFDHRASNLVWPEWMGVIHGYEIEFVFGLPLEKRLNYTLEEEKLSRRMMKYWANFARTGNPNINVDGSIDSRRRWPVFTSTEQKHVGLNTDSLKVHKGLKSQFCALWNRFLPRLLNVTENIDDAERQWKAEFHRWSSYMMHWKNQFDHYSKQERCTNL

Cholinesterase = Cholinesterase (Equus caballus, UniProt P81908); assay: Inhibition of Equine serum BChE after 2 mins by colorimetric Ellman assay
Cholinesterase, sequence (P81908 whole entry): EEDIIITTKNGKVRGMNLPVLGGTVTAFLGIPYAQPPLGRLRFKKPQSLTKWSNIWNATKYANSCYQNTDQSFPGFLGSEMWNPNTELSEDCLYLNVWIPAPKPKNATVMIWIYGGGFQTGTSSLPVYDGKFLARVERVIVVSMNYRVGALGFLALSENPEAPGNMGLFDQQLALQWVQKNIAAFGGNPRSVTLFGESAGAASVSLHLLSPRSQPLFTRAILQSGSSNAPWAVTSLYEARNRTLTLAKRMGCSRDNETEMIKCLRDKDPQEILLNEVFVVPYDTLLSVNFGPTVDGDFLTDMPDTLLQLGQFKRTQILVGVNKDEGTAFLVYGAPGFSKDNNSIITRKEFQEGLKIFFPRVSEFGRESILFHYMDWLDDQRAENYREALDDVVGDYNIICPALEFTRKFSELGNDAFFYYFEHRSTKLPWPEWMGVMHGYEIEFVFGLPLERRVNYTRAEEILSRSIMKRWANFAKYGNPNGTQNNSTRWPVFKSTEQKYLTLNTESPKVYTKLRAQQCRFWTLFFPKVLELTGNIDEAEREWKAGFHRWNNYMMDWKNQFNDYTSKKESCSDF

[1] = Selectivity ratio of IC50 for Electric eel AChE to IC50 for equine serum BChE
[2] = Cytotoxicity against human SH-SY5Y cells assessed as cell viability after 24 hrs by MTT assay; assay type: cell-based
Procedure, shortened: (§1)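 Photometric MTT cell-viability readout after compound exposure of human neuronal (SH-SY5Y) or glial (MG-U87) cells. CC50 reported as mean ± SD of at least three experiments, each run in triplicate.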

[3] = Cytotoxicity against human U87MG cells assessed as cell viability after 24 hrs by MTT assay; assay type: cell-based, U-87MG ATCC; procedure, shortened: as §1
[4] = target: Cholinesterase (Equus caballus) (UniProt P81908); assay: Reversible inhibition of Equine serum BChE by Lineweaver-Burke plot
Cholinesterase (Equus caballus), sequence (P81908 whole entry): as above
Procedure, shortened: (§2)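 Equine serum BChE. Substrate-velocity curves were recorded at various substrate concentrations, each at several fixed inhibitor concentrations. Data were plotted as reciprocal velocity against reciprocal substrate concentration (Lineweaver-Burk). Km was taken as the negative reciprocal of the x-intercept and Vmax as the reciprocal of the y-intercept, then compared across inhibitor concentrations.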

[5] = target: Cholinesterase (Equus caballus) (UniProt P81908); assay: Competitive inhibition of Equine serum BChE by Lineweaver-Burke plot; procedure, shortened: as §2

| Structure (SMILES) | IC50 (Acetylcholinesterase; read-out: IC50) | IC50 (Cholinesterase; read-out: IC50) | Ratio IC50 [1] | CC50 at 24 h [2] | CC50 at 24 h [3] | inhibition [4] | inhibition [5] | IC50 (Acetylcholinesterase; read-out: pIC50 (converted)) | IC50 (Cholinesterase; read-out: pIC50 (converted)) |
| --- | --- | --- | --- | --- | --- | --- | --- | --- | --- |
| CN1CCc2ccccc2Cc2ccc(OCCCOc3ccc4c(c3)CCN(C)CCc3ccccc3C4)cc2CC1 | 4.8 µM | 0.14 µM | 34 | – | – | – | – | – | – |
| c1ccc2c(c1)CCN1CCc3cc(OCCCOc4ccc5c(c4)CCN4CCc6ccccc6C54)ccc3C21 (centres undefined) | 4.5 µM | 0.15 µM | 30.8 | 8.94 µM | 26.9 µM | – | – | – | – |
| CN1CCc2ccccc2Cc2ccc(OCCCCCCCCOc3ccc4c(c3)CCN(C)CCc3ccccc3C4)cc2CC1 | 2 µM | 0.21 µM | 9.9 | – | – | – | – | – | – |
| c1ccc2c(c1)CCN1CCc3cc(OCCCCCCCCCCCCOc4ccc5c(c4)CCN4CCc6ccccc6C54)ccc3C21 (centres undefined) | 4.1 µM | 0.92 µM | 4.2 | – | 46.6 µM | – | – | – | – |
| C[N+]12CCc3ccccc3C1c1ccc(OCCCCCOc3ccc4c(c3)CC[N+]3(C)CCc5ccccc5C43)cc1CC2 (centres undefined) | 0.28 µM | 0.047 µM | 5.9 | – | – | – | – | – | – |
| c1ccc2c(c1)CCN1CCc3cc(OCCCCCCCCOc4ccc5c(c4)CCN4CCc6ccccc6C54)ccc3C21 (centres undefined) | 1.2 µM | 0.68 µM | 3 | 19.2 µM | 42 µM | – | – | – | – |
| COc1ccc2c(c1)CCN1CCc3ccccc3C21 (centres undefined) | > 10000 µM | > 10000 µM | – | 171 µM | 775 µM | – | – | – | – |
| c1ccc2c(c1)CCN1CCc3cc(OCCCCOc4ccc5c(c4)CCN4CCc6ccccc6C54)ccc3C21 (centres undefined) | 1.1 µM | 0.017 µM | 76.2 | 6.35 µM | 19.5 µM | – | – | – | – |
| COc1ccc2c(c1)CCN(C)CCc1ccccc1C2 | > 10000 µM | > 10000 µM | – | – | – | – | – | – | – |
| C[N+]12CCc3ccccc3C1c1ccc(OCCCCCCOc3ccc4c(c3)CC[N+]3(C)CCc5ccccc5C43)cc1CC2 (centres undefined) | 0.15 µM | 0.027 µM | 5.6 | – | – | – | – | – | – |
| C[N+]12CCc3ccccc3C1c1ccc(OCCCOc3ccc4c(c3)CC[N+]3(C)CCc5ccccc5C43)cc1CC2 (centres undefined) | 0.45 µM | 0.16 µM | – | – | – | – | – | – | – |
| c1ccc2c(c1)CCN1CCc3cc(OCCCCCCOc4ccc5c(c4)CCN4CCc6ccccc6C54)ccc3C21 (centres undefined) | 0.69 µM | 0.014 µM | 48.9 | 7.4 µM | 20.7 µM | Active | Active | – | – |
| C[N+]12CCc3ccccc3C1c1ccc(OCCCCOc3ccc4c(c3)CC[N+]3(C)CCc5ccccc5C43)cc1CC2 (centres undefined) | 0.39 µM | 0.051 µM | 8.8 | – | – | – | – | – | – |
| c1ccc2c(c1)CCN1CCc3cc(OCCCCCOc4ccc5c(c4)CCN4CCc6ccccc6C54)ccc3C21 (centres undefined) | 0.65 µM | 0.017 µM | 38.3 | – | 8.7 µM | – | – | 0.308 µM | – |
| C[N+]12CCc3ccccc3C1c1ccc(OCCCCCCCCOc3ccc4c(c3)CC[N+]3(C)CCc5ccccc5C43)cc1CC2 (centres undefined) | 0.28 µM | 0.11 µM | 2.5 | – | – | – | – | – | – |
| COc1ccc2c(c1)CC[N+]1(C)CCc3ccccc3C21 (centres undefined) | 8.8 µM | 6.4 µM | 1.4 | – | – | – | – | – | – |
| C[N+]12CCc3ccccc3C1c1ccc(OCCCCCCCCCCCCOc3ccc4c(c3)CC[N+]3(C)CCc5ccccc5C43)cc1CC2 (centres undefined) | 0.12 µM | 0.036 µM | 3.4 | – | – | – | – | – | 0.0353 µM |
